ChEMBL document CHEMBL1129996, “1-Aryl-3,5-dihydro-4H-2,3-benzodiazepin-4-ones: novel AMPA receptor antagonists” (J Med Chem, 1997)
Values joined by “and” are separate entries in the source; they are usually repeats but may differ in a detail not shown here. Equal values may be shown once. One block for each molecule: values may come before it.

Tests used:
Mus musculus [1] = species: Mus musculus; assay: Audiogenic seizures after concomitant treatment with Flumazenil (8.24 uM) in DBA / 2 mice tonic phase; type: functional
Mus musculus [2] = assay: Anticonvulsant activity against the clonic seizures induced by icv injection of AMPA in DBA / 2 mice at a dose range of 10-66 uM/kg; type: functional; settings: central
Mus musculus [3] = species: Mus musculus; assay: Audiogenic seizures after concomitant treatment with Flumazenil (24.72 uM) in DBA / 2 mice clonic phase; type: functional
[4] = Therapeutic index it is the ratio between TD50 and ED50 (from the clonic phase of the audiogenic seizures); settings: read-out: TI
In short: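 Therapeutic index computed as rotarod TD50 divided by ED50 for the clonic phase of audiogenic seizures in DBA/2 mice.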

Mus musculus [5] = species: Mus musculus; assay: Audiogenic seizures after concomitant treatment with Flumazenil (24.72 uM) in DBA / 2 mice tonic phase; type: functional
Mus musculus [6] = assay: Anticonvulsant activity against clonic phase of the audiogenic seizures in DBA / 2 mice 30 min after ip administration at a dose range 10-66 uM/kg; type: functional; settings: 0.5 h
In short: (§1)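 Groups of 10 DBA/2 mice of either sex; drug ip (0.1 mL/10 g) as fresh solution in 50% DMSO/50% saline, 30 min before auditory stimulation (12-16 kHz, 109 dB, 60 s or until tonic extension) under perspex dome after 60 s habituation. Latency and incidence of wild running, clonic and tonic phases scored; ED50 (95% confidence limits) by Litchfield-Wilcoxon.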

Mus musculus [7] = assay: Anticonvulsant activity against the tonic seizures induced by icv injection of AMPA in DBA / 2 mice at a dose range of 10-66 uM/kg; type: functional; settings: central
[8] = Motor toxicity in 50% of mice on locomotion assessed by Rotarod test following 30 min ip administration; type: organism-based; settings: mouse, in vivo
In short: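 Male Swiss mice (20-26 g, 48-54 days), groups of 10, trained on rotarod (3 cm, 8 rpm); tested 30 min after ip dosing. Impairment = failure to stay on for 2 min; TD50 (95% confidence limits) by Litchfield-Wilcoxon.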

Mus musculus [9] = assay: Anticonvulsant activity against tonic phase of the audiogenic seizures in DBA / 2 mice 30 min after ip administration at a dose range 10-66 uM/kg; type: functional; settings: 0.5 h; in short: as §1
[10] = Relative lipophilicity of compound; type: physicochemical; settings: reversed-phase TLC, acetone/water 2:1
In short: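 Reversed-phase TLC type lipophilicity: plates dried 105 °C 1 h, mobile phase acetone:water 2:1, 1 µL of 3 mg/mL CHCl3 solution spotted; five runs with varied positions, mean Rf converted as Rm = log[(1/Rf) - 1].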

Mus musculus [11] = species: Mus musculus; assay: Audiogenic seizures after concomitant treatment with Flumazenil (8.24 uM) in DBA / 2 mice clonic phase; type: functional
Mus musculus [12] = assay: Anticonvulsant activity against clonic phase of the audiogenic seizures in DBA / 2 mice 30 min after ip administration at a dose range 3.3-100 uM/kg; type: functional; settings: 0.5 h; in short: as §1
Mus musculus [13] = assay: Audiogenic seizures after pretreatment with Aniracetam in DBA / 2 mice clonic phase at a dose range of 10-200 uM/kg; type: functional
In short: (§2)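 DBA/2 mice pretreated with aniracetam 50 nmol icv 60 min before auditory testing, with ip 2,3-benzodiazepine; audiogenic clonic and tonic phases scored; ED50 by Litchfield-Wilcoxon.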

Mus musculus [14] = assay: Anticonvulsant activity against the clonic seizures induced by icv injection of AMPA in DBA / 2 mice at a dose range of 10-100 uM/kg; type: functional; settings: central
Mus musculus [15] = assay: Audiogenic seizures after pretreatment with Aniracetam in DBA / 2 mice tonic phase at a dose range of 10-200 uM/kg; type: functional; in short: as §2
Mus musculus [16] = assay: Anticonvulsant activity against tonic phase of the audiogenic seizures in DBA / 2 mice 30 min after ip administration at a dose range 3.3-100 uM/kg; type: functional; settings: 0.5 h; in short: as §1
Mus musculus [17] = assay: Anticonvulsant activity against the tonic seizures induced by icv injection of AMPA in DBA / 2 mice at a dose range of 10-100 uM/kg; type: functional; settings: central
Mus musculus [18] = assay: Pentylenetetrazole-induced seizures in Swiss mice after 45 min pretreatment at a dose range 10-150 uM/kg; type: functional
Mus musculus [19] = assay: Anticonvulsant activity against the maximal electroshock in Swiss mice after 45 minutes pretreatment at a dose range 10-150 uM/kg; type: functional
In short: (§3)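 Swiss mice dosed ip in 50% DMSO/50% saline 45 min before ear-clip electroshock (50 mA, 20 ms pulses, 35 Hz, 400 ms). Protection = abolition of tonic hindlimb extension. Usually 4-5 doses with 8-10 mice each; ED50 (95% confidence limits) by Litchfield-Wilcoxon.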

Mus musculus [20] = assay: Pentylenetetrazole-induced seizures in Swiss mice after 45 min pretreatment at a dose range 10-100 uM/kg; type: functional
In short: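 Male Swiss mice (20-26 g), compound ip in 50% DMSO/50% saline 45 min before sc pentylenetetrazole at CD97 (85 mg/kg), then observed 30 min. Protection is absence of clonic spasms lasting at least 5 s. Typically 4-5 doses, 8-10 mice per dose. ED50 with 95% confidence limits by Litchfield and Wilcoxon.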

Mus musculus [21] = assay: Anticonvulsant activity against tonic phase of the audiogenic seizures in DBA / 2 mice 30 min after ip administration at a dose range 3.3-66 uM/kg; type: functional; settings: 0.5 h
In short: (§4)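 Groups of 10 DBA/2 mice of either sex, dosed ip (0.1 mL/10 g) with fresh solution in 50% DMSO/50% saline; 30 min later exposed under a perspex dome (after 60 s habituation) to 12-16 kHz, 109 dB sound for 60 s or until tonic extension. Scored for latency and incidence of wild running, clonus, tonus; ED50 (95% limits) by Litchfield-Wilcoxon.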

Mus musculus [22] = assay: Anticonvulsant activity against the maximal electroshock in Swiss mice after 45 minutes pretreatment at a dose range 10-100 uM/kg; type: functional; in short: as §3
Mus musculus [23] = assay: Anticonvulsant activity against clonic phase of the audiogenic seizures in DBA / 2 mice 30 min after ip administration at a dose range 3.3-66 uM/kg; type: functional; settings: 0.5 h; in short: as §4

Rm [10]: -0.525
Compound: COc1cc2c(cc1OC)C(c1cccc(N)c1)=NNC(=O)C2
ED50 (Mus musculus [1]): 18.2 µmol/kg
ED50 (Mus musculus [2]): 30.9 µmol/kg
ED50 (Mus musculus [3]): 29.2 µmol/kg
therapeutic index (TD50/ED50) [4]: 2.7
ED50 (Mus musculus [5]): 17.5 µmol/kg
ED50 (Mus musculus [6]): 19.3 µmol/kg and 6 mg/kg
ED50 (Mus musculus [7]): 27.8 µmol/kg
TD50 at 0.5 h [8]: 51.5 µmol/kg
ED50 (Mus musculus [9]): 18.3 µmol/kg and 5.69 mg/kg
ED50 (Mus musculus [11]): 21 µmol/kg

Rm [10]: -0.602
Compound: COc1cc2c(cc1OC)C(c1ccc(N)cc1)=NNC(=O)C2
ED50 (Mus musculus [1]): 12 µmol/kg
ED50 (Mus musculus [12]): 15 µmol/kg and 4.66 mg/kg
ED50 (Mus musculus [13]): 65.2 µmol/kg
ED50 (Mus musculus [3]): 12 µmol/kg
therapeutic index (TD50/ED50) [4]: 3.8
ED50 (Mus musculus [14]): 32.1 µmol/kg
ED50 (Mus musculus [5]): 10.2 µmol/kg
ED50 (Mus musculus [15]): 58.2 µmol/kg
ED50 (Mus musculus [16]): 12.6 µmol/kg and 3.92 mg/kg
TD50 at 0.5 h [8]: 56.8 µmol/kg
ED50 (Mus musculus [17]): 25 µmol/kg
ED50 (Mus musculus [18]): 22.6 µmol/kg
ED50 (Mus musculus [19]): 15.9 µmol/kg
ED50 (Mus musculus [11]): 14.1 µmol/kg

Compound: CC1=NN=C(c2ccc(N)cc2)c2cc3c(cc2C1)OCO3 [GYKI-52466]
ED50 (Mus musculus [1]): 26.7 µmol/kg
ED50 (Mus musculus [13]): 134 µmol/kg
ED50 (Mus musculus [3]): 39.5 µmol/kg
ED50 (Mus musculus [14]): 57.5 µmol/kg
ED50 (Mus musculus [5]): 29.7 µmol/kg
ED50 (Mus musculus [20]): 68.3 µmol/kg
ED50 (Mus musculus [15]): 100 µmol/kg
ED50 (Mus musculus [21]): 25.3 µmol/kg and 7.41 mg/kg
TD50 at 0.5 h [8]: 76.1 µmol/kg
ED50 (Mus musculus [22]): 35.7 µmol/kg
ED50 (Mus musculus [17]): 40.5 µmol/kg
ED50 (Mus musculus [23]): 35.8 µmol/kg and 10.5 mg/kg
Rm [10]: -0.298
ED50 (Mus musculus [11]): 37.8 µmol/kg
